# Published values from different studies.
# Each line is one published result; the experiments were not run side by side.
# Matrix: plasma
Compound,species,route,dose,setting,half-life [h]
COCCOc1cnc2ccn([C@H](C)c3nnc4c(F)cc(-c5cnn(C)c5)cn34)c(=O)c2c1,human,oral,50 mg,"multiple doses, once daily, patients",15.3
C[C@@H](c1ccc2nccn2c1)n1nnc2ncc(-c3cnn(C)c3)nc21,human,oral,600 mg,,7.1
CC(C)(O)c1ccccc1-c1ccc2[nH]c(/C=C/c3ccc(C(F)(F)F)cc3)nc2c1,male human,oral,50 mg,"single dose, fasted, healthy volunteers",68.6
CC(C)(C)OC[C@@H]1C(=O)NCCN1C(=O)C[C@H](N)Cc1cc(F)c(F)cc1F,male human,oral,5 mg,"multiple doses, steady state, healthy volunteers",24.7
CC(=O)Oc1ccccc1C(=O)O,human,oral,650 mg,healthy volunteers,0.53
COc1ccc(-n2nc(C(N)=O)c3c2C(=O)N(c2ccc(N4CCCCC4=O)cc2)CC3)cc1,human,oral,20 mg,"single dose, healthy volunteers",~13
O=C(Nc1c(Cl)cncc1Cl)c1ccc(OC(F)F)c(OCC2CC2)c1,human,oral,0.5 mg,single dose,19.9
O=C(/C=C/c1cccc(S(=O)(=O)Nc2ccccc2)c1)NO,human,intravenous,2000 mg/m²,patients,1.42
CCOc1cc([C@@H](CS(C)(=O)=O)N2C(=O)c3cccc(NC(C)=O)c3C2=O)ccc1OC,human,oral,30 mg,"single dose, healthy volunteers",8.08
Cc1nc(C(=O)NCC(=O)O)c(O)c2ccc(Oc3ccccc3)cc12,human,oral,100 mg,"single dose, healthy volunteers",11.7
COc1cc(C(=O)NC2CCN(C)CC2)c(F)cc1Nc1ncc(C(F)(F)F)c(Oc2cccc3c2C(=O)N(C)C3)n1,human,oral,10 mg,"multiple doses, once daily, patients",25.8
CS(=O)(=O)CCC#N,human,oral,300 mg,"multiple doses, once daily",21.3
Cn1cc(-c2ccc(S(=O)(=O)[C@@H]3C[C@@H](C(=O)NC4(C#N)CC4)N(C(=O)C4(C(F)(F)F)CC4)C3)c(C(F)(F)F)c2)cn1,human,oral,1 mg,"single dose, fasted, healthy volunteers",5.47
Nc1cc(C(F)(F)F)c(-c2cc(N3CCOCC3)nc(N3CCOCC3)n2)cn1,human,oral,25 mg/day,patients,36.8
Cc1cc(Nc2ncc(Cl)c(Nc3ccccc3S(=O)(=O)C(C)C)n2)c2c(c1C1CCN(C)CC1)C[C@@H](C)O2,human,oral,160 mg,"single dose, fasted, healthy volunteers",34.6
C[C@@H](Nc1cc(F)cc(F)c1)c1cc(C(=O)N(C)C)cc2c(=O)cc(N3CCOCC3)oc12,human,oral,30 mg,patients,3.79
CS(=O)(=O)n1cc2c(n1)CN([C@H]1CO[C@H](c3cc(F)ccc3F)[C@@H](N)C1)C2,male human,oral,10 mg,"single dose, fasted",49.9
OC[C@H]1O[C@@H](c2ccc(Cl)c(Cc3ccc(O[C@H]4CCOC4)cc3)c2)[C@H](O)[C@@H](O)[C@@H]1O,male human,oral,25 mg,"multiple doses, once daily, steady state",8.44
C/C(=C\c1csc(C)n1)[C@@H]1C[C@@H]2O[C@]2(C)CCC[C@H](C)[C@H](O)[C@@H](C)C(=O)C(C)(C)[C@@H](O)CC(=O)N1,human,intravenous,20 mg/m²,patients,62.2
CCNCCCNC/C=C\CNCCCNCC,human,intravenous,100 mg,"patients, infusion",0.19
CC(C)[C@](O)(c1ccc2cc(OC(F)F)c(OC(F)F)cc2c1)c1c[nH]nn1,female human,oral,600 mg,single dose,8.4
CO[C@H]1/C=C\C=C(/C)C(=O)NC2=CC(=O)C(NCCN(C)C)=C(C[C@@H](C)C[C@H](OC)[C@H](O)[C@@H](C)/C=C(\C)[C@@H]1OC(N)=O)C2=O,human,intravenous,12 mg/m²,"patients, infusion",14.1
CN(C)Cc1ccc(S(=O)(=O)n2ccc(/C=C/C(=O)NO)c2)cc1,human,oral,,patients,~4
CO[C@H]1CC[C@H](N2C(=O)CNc3ncc(-c4ccc(C(C)(C)O)nc4)nc32)CC1,human,oral,7.5 mg,patients,7.68
c1cnc2ccc(Nc3nc(NC4CC4)c4nc[nH]c4n3)cc2c1,human,oral,400 mg/m²,patients,3.6
COc1ccc([C@@H]2CN(C(=O)[C@@H](O)CO)C[C@@]2(C)[C@@H](C)O)cc1OC1CN(c2ccc(C)cn2)C1,human,oral,1.5 mg,"single dose, healthy volunteers",13.5
CCOc1cc([C@@H](CS(C)(=O)=O)N2C(=O)c3cccc(NC(C)=O)c3C2=O)ccc1OC,male human,oral,20 mg,"single dose, healthy volunteers",7.6
NS(=O)(=O)NCCNc1nonc1C(=NO)Nc1ccc(F)c(Br)c1,human,oral,300 mg,"multiple doses, twice daily, steady state, patients",3.9
Cc1nc(-c2cn3c(n2)-c2ccc(-c4cnn(C(C)(C)C(N)=O)c4)cc2OCC3)n(C(C)C)n1,human,oral,6 mg,patients,22.4
C#C[C@]1(COP(=O)(O)OP(=O)(O)OP(=O)(O)O)O[C@@H](n2cnc3c(N)nc(F)nc32)C[C@@H]1O,human,oral,200 mg,single dose,116
CC(C)n1cc(C#N)c2cc(-n3cc(C(=O)O)cn3)ccc21,human,oral,50 mg,"single dose, fasted, healthy volunteers",7.1
CC(C)(Sc1ccncc1-c1ccc(C#N)c2ccccc12)C(=O)O,male human,oral,5 mg,"single dose, fasted, healthy volunteers",14.2
CO[C@@H]1[C@H](OC(=O)N2CC(CCN3CCOCC3)C2)CC[C@]2(CO2)[C@H]1[C@@]1(C)O[C@@H]1CC=C(C)C,human,subcutaneous,4.8 mg,"single dose, healthy volunteers",0.91
